Data from ChEMBL document CHEMBL4304834, “3-Amino-chromanes and Tetrahydroquinolines as Selective 5-HT2B, 5-HT7, or σ1 Receptor Ligands” (ACS Med Chem Lett, 2019).

Experiments:
[1] = molecular target: T1, Alpha-1A adrenergic receptor (Homo sapiens) (UniProt P35348); assay: Displacement of [3H]-Prazosin from human recombinant adrenergic alpha1A receptor expressed in cells at 10 uM after 90 mins by microbeta scintillation counting method relative to control; assay type: cell-based
T1 sequence (whole entry): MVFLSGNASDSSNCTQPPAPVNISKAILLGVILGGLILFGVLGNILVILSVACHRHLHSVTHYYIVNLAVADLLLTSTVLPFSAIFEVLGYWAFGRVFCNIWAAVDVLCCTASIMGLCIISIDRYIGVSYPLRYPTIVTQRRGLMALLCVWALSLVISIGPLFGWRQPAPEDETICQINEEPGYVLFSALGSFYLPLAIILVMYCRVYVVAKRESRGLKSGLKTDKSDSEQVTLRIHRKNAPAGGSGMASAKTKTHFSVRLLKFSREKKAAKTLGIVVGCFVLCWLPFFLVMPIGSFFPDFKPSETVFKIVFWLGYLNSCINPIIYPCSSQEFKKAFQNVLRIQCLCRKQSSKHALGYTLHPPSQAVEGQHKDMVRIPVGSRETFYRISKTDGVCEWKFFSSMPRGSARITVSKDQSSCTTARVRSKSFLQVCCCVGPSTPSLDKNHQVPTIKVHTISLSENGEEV

D(1A) dopamine receptor = D(1A) dopamine receptor (Homo sapiens, UniProt P21728); assay: Displacement of [3H]-SCH23390 from human recombinant dopamine D1 receptor expressed in HEKT cells at 10 uM after 90 mins by microbeta scintillation counting method relative to control; assay type: cell-based
Chain of D(1A) dopamine receptor (P21728 whole entry): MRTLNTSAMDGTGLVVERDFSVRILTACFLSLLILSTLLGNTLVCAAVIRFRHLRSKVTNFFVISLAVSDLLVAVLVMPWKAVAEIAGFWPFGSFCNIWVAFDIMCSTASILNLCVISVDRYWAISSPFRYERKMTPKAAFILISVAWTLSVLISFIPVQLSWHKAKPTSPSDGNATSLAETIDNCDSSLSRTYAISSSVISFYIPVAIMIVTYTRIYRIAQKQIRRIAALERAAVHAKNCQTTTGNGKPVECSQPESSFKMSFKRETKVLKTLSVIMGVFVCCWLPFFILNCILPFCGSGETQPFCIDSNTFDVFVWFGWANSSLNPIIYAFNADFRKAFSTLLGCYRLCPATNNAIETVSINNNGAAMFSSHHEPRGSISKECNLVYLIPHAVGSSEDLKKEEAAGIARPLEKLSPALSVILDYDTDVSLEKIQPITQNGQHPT

[2] = molecular target: Delta-type opioid receptor (Homo sapiens, UniProt P41143); assay: Displacement of [3H]-DADLE from human recombinant DOR receptor expressed in stable HEK cells after 90 mins by microbeta scintillation counting method; assay type: cell-based
Chain of Delta-type opioid receptor (P41143 whole entry): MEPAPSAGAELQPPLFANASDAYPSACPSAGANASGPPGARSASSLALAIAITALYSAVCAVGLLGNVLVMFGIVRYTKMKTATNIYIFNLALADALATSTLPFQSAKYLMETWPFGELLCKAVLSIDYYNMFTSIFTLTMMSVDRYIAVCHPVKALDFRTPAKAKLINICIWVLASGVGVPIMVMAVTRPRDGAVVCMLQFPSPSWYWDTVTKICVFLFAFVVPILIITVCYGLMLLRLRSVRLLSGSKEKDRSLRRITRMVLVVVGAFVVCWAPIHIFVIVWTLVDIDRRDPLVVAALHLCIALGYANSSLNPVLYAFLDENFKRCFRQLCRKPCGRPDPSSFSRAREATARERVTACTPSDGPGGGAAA
Summary of the method: (§1)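 Radioligand binding run by the NIMH Psychoactive Drug Screening Program. […] Otherwise Ki comes from sigmoidal curve fits of triplicate measurements in a single experiment, or is averaged over repeated experiments each run in triplicate.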

Rattus norvegicus = species: Rattus norvegicus; assay: Displacement of [3H]-PK11195 from PBR receptor in rat brain at 10 uM incubated for 90 mins by microbeta scintillation counting method relative to control; assay type: tissue-based; summary of the method: as §1
[3] = molecular target: Beta-3 adrenergic receptor (Homo sapiens, UniProt P13945); assay: Displacement of [3H]-CGP12177 from human recombinant adrenergic Beta3 receptor expressed in Flp-In HEK cells after 90 mins by microbeta scintillation counting method; assay type: cell-based; summary of the method: as §1
Chain of Beta-3 adrenergic receptor (P13945 whole entry): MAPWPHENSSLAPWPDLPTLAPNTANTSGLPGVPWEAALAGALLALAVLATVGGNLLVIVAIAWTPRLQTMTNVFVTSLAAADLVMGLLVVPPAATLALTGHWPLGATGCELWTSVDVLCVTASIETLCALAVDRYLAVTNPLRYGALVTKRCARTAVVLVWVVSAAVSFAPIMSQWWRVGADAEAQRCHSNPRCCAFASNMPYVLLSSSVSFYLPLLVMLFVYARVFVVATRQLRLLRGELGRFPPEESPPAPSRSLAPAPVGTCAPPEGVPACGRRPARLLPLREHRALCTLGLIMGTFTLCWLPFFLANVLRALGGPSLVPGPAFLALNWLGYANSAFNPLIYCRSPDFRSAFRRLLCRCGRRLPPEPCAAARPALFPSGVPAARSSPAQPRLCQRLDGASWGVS

[4] = molecular target: Sodium-dependent dopamine transporter (Homo sapiens, UniProt Q01959); assay: Displacement of [3H]-Win35428 from human recombinant DAT receptor expressed in stable HEK cells after 90 mins by microbeta scintillation counting method; assay type: cell-based
Chain of Sodium-dependent dopamine transporter (Q01959 whole entry): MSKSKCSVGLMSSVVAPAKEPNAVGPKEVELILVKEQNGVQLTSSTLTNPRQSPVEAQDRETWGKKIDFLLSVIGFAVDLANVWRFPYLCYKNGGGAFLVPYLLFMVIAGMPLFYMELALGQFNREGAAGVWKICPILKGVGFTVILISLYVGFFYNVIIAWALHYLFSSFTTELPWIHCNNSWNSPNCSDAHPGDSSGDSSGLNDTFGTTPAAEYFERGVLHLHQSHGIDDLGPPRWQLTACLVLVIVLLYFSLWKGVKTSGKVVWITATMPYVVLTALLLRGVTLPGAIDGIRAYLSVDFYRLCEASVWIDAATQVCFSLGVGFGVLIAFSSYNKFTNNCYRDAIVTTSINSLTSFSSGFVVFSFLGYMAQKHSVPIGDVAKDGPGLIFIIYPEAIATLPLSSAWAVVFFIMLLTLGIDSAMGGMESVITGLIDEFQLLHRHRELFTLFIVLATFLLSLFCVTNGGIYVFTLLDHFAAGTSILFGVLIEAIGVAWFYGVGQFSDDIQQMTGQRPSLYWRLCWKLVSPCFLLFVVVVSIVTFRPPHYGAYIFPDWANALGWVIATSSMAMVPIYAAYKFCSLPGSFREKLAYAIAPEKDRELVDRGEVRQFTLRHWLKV
Summary of the method: (§2)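 Radioligand binding was run by the NIMH Psychoactive Drug Screening Program. Compounds were first screened at 10 μM. Those giving ≥50% binding were taken to full competition curves. Ki is reported as pKi from a sigmoidal curve fit of triplicate measurements in a single experiment; the error is the curve-fit error.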

[5] = molecular target: T2, Alpha-1D adrenergic receptor (Homo sapiens) (UniProt P25100); assay: Displacement of [3H]-Prazosin from human recombinant adrenergic Alpha1D receptor expressed in cells at 10 uM after 90 mins by microbeta scintillation counting method relative to control; assay type: cell-based
T2 sequence (whole entry): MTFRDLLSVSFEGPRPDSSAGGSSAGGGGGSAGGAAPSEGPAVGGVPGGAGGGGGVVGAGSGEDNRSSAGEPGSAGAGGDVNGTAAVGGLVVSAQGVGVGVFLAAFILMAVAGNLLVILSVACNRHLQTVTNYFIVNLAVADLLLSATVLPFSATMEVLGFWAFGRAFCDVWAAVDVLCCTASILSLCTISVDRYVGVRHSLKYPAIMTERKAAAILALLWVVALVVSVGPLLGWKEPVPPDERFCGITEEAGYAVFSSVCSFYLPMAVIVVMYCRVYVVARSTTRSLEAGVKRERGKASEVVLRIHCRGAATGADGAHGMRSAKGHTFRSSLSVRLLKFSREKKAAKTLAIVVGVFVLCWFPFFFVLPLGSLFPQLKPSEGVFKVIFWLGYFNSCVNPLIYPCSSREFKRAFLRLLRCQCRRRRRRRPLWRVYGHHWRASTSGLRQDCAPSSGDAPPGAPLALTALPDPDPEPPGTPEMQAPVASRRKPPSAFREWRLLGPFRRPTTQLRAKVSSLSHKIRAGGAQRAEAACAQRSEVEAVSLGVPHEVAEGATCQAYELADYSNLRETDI

[6] = molecular target: T3, 5-hydroxytryptamine receptor 2C (Homo sapiens, UniProt P28335); assay: Displacement of [3H]-Mesulergine from human recombinant 5-HT2C receptor expressed in HEKT cells after 90 mins by microbeta scintillation counting method; assay type: cell-based; summary of the method: as §1
T3 sequence (P28335 whole entry): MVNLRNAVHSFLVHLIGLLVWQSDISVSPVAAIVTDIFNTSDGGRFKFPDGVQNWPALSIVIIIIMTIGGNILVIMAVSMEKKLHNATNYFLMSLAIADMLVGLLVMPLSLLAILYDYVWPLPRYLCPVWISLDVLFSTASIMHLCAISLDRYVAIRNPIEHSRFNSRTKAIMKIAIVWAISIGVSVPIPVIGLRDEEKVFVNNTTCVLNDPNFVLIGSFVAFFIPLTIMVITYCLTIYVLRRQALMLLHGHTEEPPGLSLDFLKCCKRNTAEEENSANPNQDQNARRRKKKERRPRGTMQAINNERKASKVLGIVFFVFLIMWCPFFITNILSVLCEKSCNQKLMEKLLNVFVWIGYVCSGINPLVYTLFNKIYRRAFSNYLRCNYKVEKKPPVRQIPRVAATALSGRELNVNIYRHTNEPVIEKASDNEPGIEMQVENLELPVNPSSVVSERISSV

[7] = molecular target: 5-hydroxytryptamine receptor 1D (Homo sapiens, UniProt P28221); assay: Displacement of [3H]5-CT from human recombinant 5-HT1D receptor transiently expressed in HEKT cells after 90 mins by microbeta scintillation counting method; assay type: cell-based; summary of the method: as §2
Chain of 5-hydroxytryptamine receptor 1D (P28221 whole entry): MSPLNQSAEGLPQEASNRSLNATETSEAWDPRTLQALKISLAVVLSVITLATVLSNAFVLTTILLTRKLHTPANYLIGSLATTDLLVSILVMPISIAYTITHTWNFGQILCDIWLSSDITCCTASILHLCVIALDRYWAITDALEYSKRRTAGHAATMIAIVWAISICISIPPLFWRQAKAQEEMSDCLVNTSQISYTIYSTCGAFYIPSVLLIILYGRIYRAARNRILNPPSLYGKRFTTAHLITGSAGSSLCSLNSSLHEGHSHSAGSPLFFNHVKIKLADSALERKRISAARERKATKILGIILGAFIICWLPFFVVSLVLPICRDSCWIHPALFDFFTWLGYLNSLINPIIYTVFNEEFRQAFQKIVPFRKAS

[8] = molecular target: T4, Alpha-1B adrenergic receptor (Homo sapiens) (UniProt P35368); assay: Displacement of [3H]-Prazosin from human recombinant adrenergic Alpha1B receptor expressed in HEKT cells at 10 uM after 90 mins by microbeta scintillation counting method relative to control; assay type: cell-based
T4 sequence (whole entry): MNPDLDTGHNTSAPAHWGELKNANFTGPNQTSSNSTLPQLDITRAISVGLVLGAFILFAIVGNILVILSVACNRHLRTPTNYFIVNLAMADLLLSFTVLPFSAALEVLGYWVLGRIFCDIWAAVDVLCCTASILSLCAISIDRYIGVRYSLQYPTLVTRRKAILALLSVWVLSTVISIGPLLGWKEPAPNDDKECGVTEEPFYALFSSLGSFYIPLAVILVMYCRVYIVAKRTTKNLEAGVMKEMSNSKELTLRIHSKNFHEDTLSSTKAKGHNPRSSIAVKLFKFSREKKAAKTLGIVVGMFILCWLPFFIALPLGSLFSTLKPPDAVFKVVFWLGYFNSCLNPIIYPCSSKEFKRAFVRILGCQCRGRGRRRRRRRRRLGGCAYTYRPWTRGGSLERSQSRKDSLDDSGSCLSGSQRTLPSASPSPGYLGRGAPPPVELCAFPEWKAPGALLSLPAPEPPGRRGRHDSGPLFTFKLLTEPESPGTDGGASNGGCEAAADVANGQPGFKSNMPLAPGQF

Row | Compound | inhibition [1] [%] | inhibition (D(1A) dopamine receptor) [%] | Ki [2] [µM] | inhibition (Rattus norvegicus) [%] | Ki [3] [µM] | Ki [4] [µM] | inhibition [5] [%] | Ki [6] [µM] | Ki [7] [µM] | inhibition [8] [%]
1 | CC[C@H]1c2cc(C)ccc2OC[C@@]1(C)N (racemic) | < 50 | < 50 | > 10 | < 50 | > 10 | > 10 | < 50 | 2.51 | > 10 | < 50
2 | COc1cc(OC)c2c(c1)OC[C@@]1(C)NCC[C@@H]21 (racemic) | < 50 | < 50 | > 10 | < 50 | > 10 | > 10 | < 50 | 1.58 | > 10 | < 50
3 | C[C@@]12CN(c3ccccc3)c3ccccc3[C@@H]1CCN2 (racemic) |  |  | > 10 |  | > 10 | > 10 |  | > 10 | > 10 | 
4 | CC[C@H]1c2cc(OC)ccc2CC[C@@]1(C)N (racemic) | < 50 | < 50 | > 10 | < 50 | > 10 | 5.01 | < 50 | 2.51 | > 10 | < 50
5 | CC[C@H]1c2ccccc2N(c2ccccc2)C[C@@]1(C)N (racemic) |  |  | > 10 |  | 1 | 3.16 |  | 3.98 | > 10 | 
